# From PubChem BioAssay
# Hits are enriched below; roughly 0.19% of the tested compounds scored in any of these assays.
# KDM4C inh: blocks human GASC-1 (KDM4C) demethylase activity; Q9H3R0; GST-KDM4C 2-372, H3K9me3 peptide, LANCE TR-FRET; inhibition, % at 12.5 µM; 96,000 compounds, 0.15% hits;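 active = mean replicate inhibition above about 25%, with at least 55% of replicates also reaching it, limit read from the data, passing the limit was not always enough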
#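 Test system – GST-tagged GASC-1 (JMJD2C) catalytic fragment, aa 2-372 · Medium – HEPES buffer, pH 7.5, plus ascorbate · Reagent – H3K9me3 peptide with Fe(II)/2OG · Compound – one test concentration per compound · Timing – 30 min reaction, 60 min detection, RT · Technique – TR-FRET with Eu antibody and ULight streptavidin, EDTA stop · Read-out basis – inhibition from TR-FRET ratio decrease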
# IDH1 R132H inh: inhibitors of human IDH1 R132H; AID 624101; inhibition, % at 10 µM; IDH1 R132H reductase, diaphorase/resazurin fluorescence, 60 min; 70,000 compounds, 0.18% hits; O75874; in the data active = inhibition above about 34%;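 also: 0% = DMSO and 100% = no enzyme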
# An asterisk follows results filed as active; x = not tested or not shown.
SMILES,KDM4C inh,IDH1 R132H inh
CO[C@@H]1CN(C)C(=O)c2ccc(NC(C)=O)cc2OC[C@@H](C)N(CCc2ccccc2)C[C@H]1C,0,0
C[C@@H]1CCCCO[C@H](CN(C)Cc2ccc(C(=O)O)cc2)[C@H](C)CN([C@H](C)CO)C(=O)c2cc(NC(=O)CCCN(C)C)ccc2O1,1,x
CN(C)c1ccc2c(c1)[C@H]1C[C@@H](CC(=O)N3CCc4ccccc4C3)O[C@@H](CO)[C@H]1O2,5,-2
COc1ccccc1-c1ccc2c(c1)O[C@@H](CN(C)C(=O)c1ccncc1)[C@H](C)CN([C@@H](C)CO)S2(=O)=O,32*,36*
COc1ccc(-n2nnnc2SCC(=O)Nc2ccc(F)cc2F)cc1,x,0
C[C@@H]1CCc2cnnn2COC[C@@H](Cc2ccccc2)NC1=O,0,x
Cc1ccc(-c2ccc3c(c2)O[C@@H](CN(C)Cc2ccncc2)[C@H](C)CN([C@@H](C)CO)S3(=O)=O)cc1,1,0
C[C@@H]1CN([C@@H](C)CO)S(=O)(=O)c2ccc(C#CC3CC3)cc2O[C@H]1CN(C)Cc1cccnc1,0,x
C[C@H]1CN([C@@H](C)CO)S(=O)(=O)c2ccc(-c3cncnc3)cc2O[C@@H]1CN(C)C(=O)C1CCCCC1,35*,x
CN(C)c1ccc2c(c1)[C@@H]1C[C@@H](CC(=O)NCc3ccc(-c4ccccc4)cc3)O[C@@H](CO)[C@@H]1O2,0,x
CCCC#Cc1ccc2c(c1)O[C@@H](CN(C)C)[C@@H](C)CN([C@H](C)CO)S2(=O)=O,53*,59*
COCC(=O)N(C)C[C@H]1Oc2ncc(C#CC(C)(C)O)cc2C(=O)N([C@@H](C)CO)C[C@H]1C,27*,2
C[C@H](CO)N1C[C@H](C)[C@H](CN(C)Cc2ccc3c(c2)OCO3)Oc2ccc(NC(=O)C3CC3)cc2CC1=O,0,0
COCCNC(=O)C[C@@H]1CC[C@@H]2[C@H](COc3ccc(NC(=O)Cc4ccccc4)cc3C(=O)N2C)O1,-3,x
CN(C)c1ccc2c(c1)[C@H]1C[C@H](CC(=O)NCCc3ccccc3)O[C@H](CO)[C@H]1O2,18,-11
CCC(=O)N[C@@H]1CC[C@H](CCn2cc(-c3cccc(OC)c3)nn2)O[C@H]1CO,0,0
C[C@@H]1CN([C@@H](C)CO)S(=O)(=O)c2ccc(C#CC3CCCCC3)cc2O[C@H]1CN(C)C(=O)Cc1ccncc1,0,66*
O=C(O)C(c1ccccc1)N1C(=O)/C(=C/c2ccncc2)SC1=S (centres undefined),x,66*
C[C@H](CO)N1C[C@H](C)[C@H](CN(C)Cc2ccccn2)Oc2ncc(C#CC3(O)CCCC3)cc2C1=O,-1,-2
Cc1ccc(S(=O)(=O)N2[C@@H]3CNC[C@H]2C3c2ccc(-c3cccc(C#N)c3)cc2)cc1 (some centres undefined),2,x
COC(=O)c1ccc(NC(=O)CSc2nnc(-c3cccc(N)c3)n2C)cc1,x,0
C[C@@H]1CN([C@@H](C)CO)S(=O)(=O)c2ccc(-c3ccccc3F)cc2O[C@@H]1CN(C)Cc1cncnc1,0,5
CCCNC(=O)N(C)C[C@@H]1Oc2ncc(-c3ccc(F)cc3)cc2C(=O)N([C@@H](C)CO)C[C@@H]1C,3,-3
